Experimental data: the RNAGym collection of RNA variant scans (doi:10.1126/science.aae0568)
Variants at the floor of the assay were thinned out.

B1: tRNA (parent)
chain: GUUCCGUUGGCGUAAUGGUAACGCGUCUCCCUCCUAAGGAGAAGACUGCGGGUUCGAGUCCCGUACGGAACG

Variants of: B1
Test: yeast fitness relative to wild type (ratio to wild type); higher = fitter; tRNA-Arg(CCU), competitive growth, 37 C, YPD
How it was run: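 The tRNA-Arg(CCU) gene variants were made by chemical synthesis with a 3% per-site mutation rate at 69 sites and inserted at the native genomic locus of Saccharomyces cerevisiae. After pooling, the strains were competed in YPD at 37°C for 24 hours in six parallel replicates. Gene amplicons from the start population and each end population were read by 100-nucleotide paired-end sequencing, and Darwinian fitness relative to wild type was taken from genotype frequency changes. Genotypes needed ≥ 100 starting reads, and estimates < 0.5 were set to 0.5.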

Variant	yeast fitness
C5G A15U U53A	≤ 0.5
C5G A36U C66U	≤ 0.5
C5G C30U U54A	0.601
C5G A15C G58A G67C	≤ 0.5
C5G G6C A21U	0.544
C5G C11U A42U G68A	≤ 0.5
C5G G9C C33A U35C C46U C49U G52C C61U C66U	≤ 0.5
C5A U7C C34U C66U	≤ 0.5
C5G A21C U54A A57G	≤ 0.5
C5G U7C G10A C29G	≤ 0.5
C5G A20G A36C A70C	≤ 0.5
C5G U47C G51A A65C	0.548
C5G A15U A69U	0.698
C5A G25C C66G	≤ 0.5
C5G A15G C24G U32A C34G G68A A69U A70U	0.516
C5G A20C A42U G44A C61G	≤ 0.5
C5A U16A A21G C27G C46U	≤ 0.5
C5G C22A A37G	≤ 0.5
C5G G39C A69U	0.538
C5G A37U C55G C61G C66G	0.623
C5G G17A G18A	0.553
C5G G9C A43G A70U	≤ 0.5
C5G U19G C22U A43G C49G	≤ 0.5
C5G U7C G51C	0.564

Variant	yeast fitness
C5A G39C	0.673
C5G U28C U35A	0.545
C5G C34A	0.702
C5G C29U U54G C60G C62U	≤ 0.5
C5G A36U U59G A65U	≤ 0.5
C5G C33A G41C	≤ 0.5
C5G A21G G44A	0.59
C5G A20G A40G G44A C46G C60G C61U G63A	≤ 0.5
C5G G18A G25A A42G	≤ 0.5
C5G U26G C34G A40C C46U	≤ 0.5
C5G A20G A37G C46G A57C	≤ 0.5
C5A U13A U35A U59C	0.661
C5G A14U C49A A57G	0.639
C5G G17C G23C A57C	≤ 0.5
C5G C34A G50C	≤ 0.5
C5G G10A C11G U16G C33G	0.551
C5A U8C A14G A21G A45C G56C	≤ 0.5
C5U A14C C34G A37U A40U C66U	≤ 0.5
C5G C31A A45C	≤ 0.5
C5G A45C U54G	0.622
C5A G52C C66U	≤ 0.5
C5G G9A A14C A37G C62G	≤ 0.5
C5G U13G C27G C30A	≤ 0.5
C5G U13C C22G G23U C29G A45C G68C A69G	0.531

Variant	yeast fitness
C5G C33A A36C C66U	≤ 0.5
C5A U8A U16G A20U A36G C60G	≤ 0.5
C5G G23A C31G	≤ 0.5
C5G A36U G41A	≤ 0.5
C5G C27U G41C C61U C66G	≤ 0.5
C5G U28A A40C	0.581
C5A U28G A42U	≤ 0.5
C5G A15C C22A G63A A65G	≤ 0.5
C5A G58C C60A A70C	≤ 0.5
C5G A20U C30U	≤ 0.5
C5G C34G A69U	≤ 0.5
C5G G17C C46U G50A	≤ 0.5
C5A G41A C55A	≤ 0.5
C5G U16A U19G A20C C27U C29U C30U A70G	≤ 0.5
C5G C22U U26A A65U	≤ 0.5
C5U A14U C33G C46U A69C	≤ 0.5
C5U A14U C31A C46U G48A C49U	0.568
C5G A15U C29G	≤ 0.5
C5G A20C C33U C62G	≤ 0.5
C5A U32C A36G	0.53
C5G C66A	0.703
C5G A36U A42G A57C	≤ 0.5
C5A G39A G44A C62G C66G	≤ 0.5
C5A G51C G63C A65C A70U	≤ 0.5

Variant	yeast fitness
C5G G10C U13G A40G U54A	≤ 0.5
C5G A15C U32C C46U U53G	≤ 0.5
C5G C30G C31A G50A U54C U59A	0.596
C5G U26C C29U	≤ 0.5
C5G G9C A20G A40C G58A	≤ 0.5
C5A U16C A45G G50A	≤ 0.5
C5G A14U A21G G23A C31U G63C U64A C66G	≤ 0.5
C5A U59A C60U	≤ 0.5
C5G A57C	0.716
C5G C34U C66U	≤ 0.5
C5G A20C C22U C24U C55U	≤ 0.5
C5G C11A A40C U59C	≤ 0.5
C5G A43U U64C	0.703
C5G A14C G23C G38A G58C A70G	0.545
C5G C11A A14G G25C C29G A57U C66U	≤ 0.5
C5A U16C U59G	≤ 0.5
C5G A15U G63A	0.551
C5U A14C C46A G63C A69U	≤ 0.5
C5G A43U C66U A69U	≤ 0.5
C5A G52A G58C	≤ 0.5
C5G C30U A65U	≤ 0.5
C5G C27U C46U	0.754
C5A G39A U47A G68C	≤ 0.5
C5G A21U C27U U28G C33G A36G	≤ 0.5

Variant	yeast fitness
C5G A14U U16C G18C U32A G58A	0.542
C5A U16G A21C C24U C30A U59G	≤ 0.5
C5G G10C G52A U54A	0.55
C5G A21C A45G A57G G68A	≤ 0.5
C5G C46U G50A	0.731
C5G U8G G63A	≤ 0.5
C5G G51C U54A A69U	0.562
C5A G48C G67C	0.591
C5G A20C C29G G38C	0.529
C5G A21G C24U G68A	0.71
C5G C30G	0.523
C5G C55G	0.685
C5G C11G C34U	0.576
C5G A20G C62U C66G	0.663
C5A G67C	1.03
C5G C29G G41C	≤ 0.5
C5G A14U G23C C33A	≤ 0.5
C5G G25C C62U	0.721
C5G C29U A42C C55U	≤ 0.5
C5G G10C A69C	0.556
C5G U59A	0.896
C5G C11A A20C C29U	≤ 0.5
C5G A21G G51A	0.617
C5A U26G	0.785

Variant	yeast fitness
C5G C34G C49U C55U	≤ 0.5
C5G A20C	0.813
C5G G12C C33U G68C	0.612
C5G G44U	0.626
C5G G44A	1.02
C5G U8A G41C G63A	≤ 0.5
C5G C22U C27U A36G	≤ 0.5
C5G A43U	0.719
C5G A43C	0.744
C5G C11G C31G	≤ 0.5
C5G G9C C29U C30U C55A A65G	≤ 0.5
C5G C30G G56C C61U A65C	0.616
C5G U8A	0.641
C5A U16G A20G C29G	0.601
C5A U26A A40G G58C G67U	0.56
C5G G9A C30G	≤ 0.5
C5G G48A	0.978
C5A U8G C27U A45G U53C	≤ 0.5
C5A U16A A45G G50A G56A	≤ 0.5
C5G A20G A65U	0.652
C5G G51C C55G A57U C66U	≤ 0.5
C5A U16A U35C A45G G50A	≤ 0.5
C5G U7A C11U A36C G38A G44C	0.589
C5G C11U C22A	≤ 0.5

Variant	yeast fitness
C5G C11U A42G C49U	0.548
C5G A15U U35A	0.696
C5G U59G G63C	≤ 0.5
C5A U59A A69G	≤ 0.5
C5G U13G C29U A40G C60U A65G	≤ 0.5
C5G C11A A40C U64C	≤ 0.5
C5G G9C U35G C66U	≤ 0.5
C5G A36C A42G C55U C62G A69U	≤ 0.5
C5G G17A C22U U28C C46U G58A	≤ 0.5
C5A U7C C49A A69C	≤ 0.5
C5G U32A A70U	≤ 0.5
C5G U7G	0.564
C5G U7A	0.792
C5G C11G A15U U54C C61G A70C	≤ 0.5
C5A G39A U47A C55U G67A A69G	≤ 0.5
C5G A14U G18A A21U A42G G56C	≤ 0.5
C5G A36U G41A A65U	0.549
C5G C33A A42G A57G	≤ 0.5
C5A U7A A21G	≤ 0.5
C5G G58C A69C	0.794
C5G C60G C62G G67C A69U	0.654
C5G U13G C29U A40G G68A A70C	≤ 0.5
C5G C22A A37G G50C	0.55
